The target in experiment [1] is Histone deacetylase 4 (Homo sapiens) (UniProt P56524). Description: Inhibition of human recombinant N-terminal GST-tagged C-terminal His-tagged HDAC4 (627 to 1084 residues) expressed in insect cells at 10 uM preincubated with enzyme followed by acetyl-Lys(trifluoroacetyl)-AMC substrate addition measured after 2 hrs by fluorescence assay relative to control. An outline of the steps: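 HDAC enzyme in 50 mM Tris-HCl pH 8.0, 137 mM NaCl, 2.7 mM KCl, 1 mM MgCl2 was pre-incubated with compound dosed from DMSO. The reaction was started with the class IIa substrate acetyl-Lys(trifluoroacetyl)-AMC and run 2 h at 30 °C. Developer with trichostatin A stopped it, and fluorescence (Ex/Em 360/460 nm) was read at plateau. Single test concentration 10 µM.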

The next experiment has as its target Histone deacetylase 11 (Homo sapiens, UniProt Q96DB2). Kind of experiment: Inhibition of human recombinant N-terminal His-tagged HDAC11 (1 to 347 residues) expressed in baculovirus infected insect cells preincubated with enzyme followed by fluorogenic Arg-His-Lys-Lys(Ac)-AMC substrate addition measured after 2 hrs by fluorescence assay relative to control.
Experiment [2] has as its target Non-receptor tyrosine-protein kinase TYK2 (Homo sapiens, UniProt P29597). Kind of experiment: Inhibition of human TYK2 (V877 to C1187 residues) expressed in mammalian expression system assessed as residual activity at 100 nM by KINOMEScan assay relative to control. An outline of the steps: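 DiscoveRx competition-binding panel of 97 kinases, measuring binding to the kinase ATP site rather than catalytic turnover. The test compound was run at a single 100 nM concentration. Results are given as % of control binding.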

Experiment [3] has as its target Mast/stem cell growth factor receptor Kit (Homo sapiens, UniProt P10721, T670I/V559D). Kind of experiment: Inhibition of human KIT (Y545 to D952 residues) V559D/T670I double mutant expressed in bacterial expression system by KINOMEScan assay.
A further experiment concerns HEL 92.1.7. Description: Inhibition of colony formation in HEL 92.1.7 cells harboring JAK2 V617F mutant after 14 to 16 days. Format: functional, cell-based. To be noted: Homo sapiens. The method in brief: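 HEL cells (200 cells/mL) mixed into methylcellulose semi-solid medium with inhibitor at various concentrations. Incubated 14-16 days, then colonies counted. Data given as mean ± SEM.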

In experiment [4] the target is T1, Protein deacetylase HDAC6 (Homo sapiens) (UniProt Q9UBN7).
T1 sequence (whole entry): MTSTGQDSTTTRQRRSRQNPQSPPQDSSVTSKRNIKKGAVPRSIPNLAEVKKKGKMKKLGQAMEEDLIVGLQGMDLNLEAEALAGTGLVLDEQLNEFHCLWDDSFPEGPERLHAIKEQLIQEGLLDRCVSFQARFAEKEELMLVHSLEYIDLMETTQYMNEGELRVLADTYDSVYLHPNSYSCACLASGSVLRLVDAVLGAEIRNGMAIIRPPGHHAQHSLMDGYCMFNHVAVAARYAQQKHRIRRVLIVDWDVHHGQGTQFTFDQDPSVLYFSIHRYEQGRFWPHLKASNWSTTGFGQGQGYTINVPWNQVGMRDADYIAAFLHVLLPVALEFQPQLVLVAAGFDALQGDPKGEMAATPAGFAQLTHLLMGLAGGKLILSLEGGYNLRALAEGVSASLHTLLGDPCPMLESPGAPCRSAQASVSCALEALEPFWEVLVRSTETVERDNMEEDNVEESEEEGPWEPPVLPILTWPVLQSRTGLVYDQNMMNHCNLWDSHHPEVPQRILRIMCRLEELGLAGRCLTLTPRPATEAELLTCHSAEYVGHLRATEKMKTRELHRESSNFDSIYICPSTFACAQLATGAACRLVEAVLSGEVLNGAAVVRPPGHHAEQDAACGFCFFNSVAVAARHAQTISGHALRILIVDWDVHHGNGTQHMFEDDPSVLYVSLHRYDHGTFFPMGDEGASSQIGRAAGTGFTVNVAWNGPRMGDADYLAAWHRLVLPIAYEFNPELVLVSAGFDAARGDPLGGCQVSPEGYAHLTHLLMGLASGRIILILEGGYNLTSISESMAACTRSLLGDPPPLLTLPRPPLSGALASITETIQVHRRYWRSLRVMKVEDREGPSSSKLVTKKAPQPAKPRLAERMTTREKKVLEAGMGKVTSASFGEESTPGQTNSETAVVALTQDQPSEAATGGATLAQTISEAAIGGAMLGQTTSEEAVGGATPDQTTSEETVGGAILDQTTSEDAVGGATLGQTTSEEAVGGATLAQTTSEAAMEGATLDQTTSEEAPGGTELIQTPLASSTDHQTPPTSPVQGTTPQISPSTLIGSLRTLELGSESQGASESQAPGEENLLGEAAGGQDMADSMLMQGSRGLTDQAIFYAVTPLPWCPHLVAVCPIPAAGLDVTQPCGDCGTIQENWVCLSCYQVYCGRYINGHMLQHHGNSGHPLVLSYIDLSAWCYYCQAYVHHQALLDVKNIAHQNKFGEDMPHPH
Description: Inhibition of HDAC6 in human KMS-12-BM cells assessed as increase in acetylated tubulin level at 2 times antiproliferative IC50 up to 48 hrs by immunoblot method. The format is cell-based. An outline of the steps: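 KMS-12-BM or MOLM-14 cells (at least 3x10^6 per condition) treated at about 2x their proliferation IC50 in a time course of 0 to 48 h. Tubastatin (15 μM, 48 h) used as HDAC6 control. Lysates immunoblotted for acetyl-α-tubulin and acetyl-H3 (Lys9/Lys14); re-probed for α-tubulin and H3.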
Background: A western blot detects proteins with antibodies after separation by electrophoresis.

In experiment [5] the target is Tyrosine-protein kinase JAK2 (Homo sapiens, UniProt O60674). Description: Inhibition of JAK2 in IL-6-stimulated human KMS-12-BM cells assessed as suppression of STAT3 phosphorylation at TY705 residue at 1.5 uM pretreated for 3 hrs followed by IL-6 stimulation by immunoblot method. The method in brief: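 Cells (at least 3x10^6 per condition; KMS-12-BM or MOLM-14) pretreated with compound for 3 h, then stimulated with IL-6 10 ng/mL for 15 min. Cells lysed, equal protein run on SDS-PAGE and transferred to PVDF. Immunoblotted for p-STAT3 (Tyr705), with membranes re-probed for total STAT3. Reference JAK2 inhibitor control at 2 µM (KMS-12-BM) or 0.1 µM (MOLM-14).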

Experiment [6] deals with MOLM-14. Kind of experiment: Induction of apoptosis in human MOLM14 cells assessed as live cells at 0.75 uM after 48 hrs by Annexin-V FITC/propidium iodide staining based flow cytometry (reference value: 94 to 94.1%). The format is functional. An outline of the steps:
(§1)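 MOLM-14 cells treated 48 h at the stated concentrations; doxorubicin as positive control. Stained with Annexin V-FITC and propidium iodide and analysed by flow cytometry (at least 10,000 events). Gated quadrants: Annexin V−/PI− viable, Annexin V+/PI− early apoptotic, Annexin V+/PI+ late apoptotic.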

Experiment [7] has as its system MOLM-14. Description: Induction of apoptosis in human MOLM14 cells assessed as live cells at 1.5 uM after 48 hrs by Annexin-V FITC/propidium iodide staining based flow cytometry (reference value: 94 to 94.1%). The format is functional. (In general: A flow cytometer gives signals particle by particle.)
Experiment [8] relates to MOLM-14. Kind of experiment: Induction of apoptosis in human MOLM14 cells assessed as live cells at 3 uM after 48 hrs by Annexin-V FITC/propidium iodide staining based flow cytometry (reference value: 94 to 94.1%). Format: functional. An outline of the steps:
as §1

1 molecule from ChEMBL document CHEMBL3877241 (J Med Chem, 2016) can be followed below.

SMILES strings stand for the structures. Activity calls are given as the source filed them. The calls are words filed in the database; no cut-off is given here.

Sequence of Histone deacetylase 11 (Q96DB2 whole entry, the tested form may be a part): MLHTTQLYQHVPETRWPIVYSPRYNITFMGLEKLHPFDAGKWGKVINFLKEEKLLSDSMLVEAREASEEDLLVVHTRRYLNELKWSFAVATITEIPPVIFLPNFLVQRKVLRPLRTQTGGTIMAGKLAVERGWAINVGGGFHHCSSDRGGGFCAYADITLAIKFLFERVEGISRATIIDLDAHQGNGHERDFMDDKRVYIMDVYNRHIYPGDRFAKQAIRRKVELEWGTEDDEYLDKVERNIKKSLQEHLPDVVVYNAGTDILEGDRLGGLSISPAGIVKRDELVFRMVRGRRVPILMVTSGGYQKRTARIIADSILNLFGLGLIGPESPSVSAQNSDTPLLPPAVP
Sequence of Mast/stem cell growth factor receptor Kit (P10721 26-976 V559D/T670I limits assumed): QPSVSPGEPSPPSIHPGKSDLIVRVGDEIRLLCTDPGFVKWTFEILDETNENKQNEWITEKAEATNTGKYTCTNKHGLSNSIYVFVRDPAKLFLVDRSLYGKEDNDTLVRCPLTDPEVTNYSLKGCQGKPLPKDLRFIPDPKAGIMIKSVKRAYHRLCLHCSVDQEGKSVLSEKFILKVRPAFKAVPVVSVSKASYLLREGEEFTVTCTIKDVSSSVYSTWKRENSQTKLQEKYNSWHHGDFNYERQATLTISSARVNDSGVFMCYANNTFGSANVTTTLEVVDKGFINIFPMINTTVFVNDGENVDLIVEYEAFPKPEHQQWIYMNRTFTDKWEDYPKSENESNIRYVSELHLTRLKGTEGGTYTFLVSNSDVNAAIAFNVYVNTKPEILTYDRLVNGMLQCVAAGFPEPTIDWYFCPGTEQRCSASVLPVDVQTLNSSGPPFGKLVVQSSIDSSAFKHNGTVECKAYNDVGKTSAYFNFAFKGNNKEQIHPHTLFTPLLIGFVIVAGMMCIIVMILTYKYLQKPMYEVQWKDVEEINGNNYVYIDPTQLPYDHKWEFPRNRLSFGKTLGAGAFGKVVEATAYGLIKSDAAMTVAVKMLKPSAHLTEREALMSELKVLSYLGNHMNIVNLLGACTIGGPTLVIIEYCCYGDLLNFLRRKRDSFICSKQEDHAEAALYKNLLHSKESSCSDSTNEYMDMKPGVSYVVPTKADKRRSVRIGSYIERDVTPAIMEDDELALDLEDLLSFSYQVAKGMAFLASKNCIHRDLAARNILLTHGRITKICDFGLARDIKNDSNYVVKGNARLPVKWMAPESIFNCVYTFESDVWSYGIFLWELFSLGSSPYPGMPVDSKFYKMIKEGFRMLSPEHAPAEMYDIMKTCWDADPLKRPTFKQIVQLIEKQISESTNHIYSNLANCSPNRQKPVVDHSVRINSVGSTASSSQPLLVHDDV
Sequence of Tyrosine-protein kinase JAK2 (O60674 whole entry): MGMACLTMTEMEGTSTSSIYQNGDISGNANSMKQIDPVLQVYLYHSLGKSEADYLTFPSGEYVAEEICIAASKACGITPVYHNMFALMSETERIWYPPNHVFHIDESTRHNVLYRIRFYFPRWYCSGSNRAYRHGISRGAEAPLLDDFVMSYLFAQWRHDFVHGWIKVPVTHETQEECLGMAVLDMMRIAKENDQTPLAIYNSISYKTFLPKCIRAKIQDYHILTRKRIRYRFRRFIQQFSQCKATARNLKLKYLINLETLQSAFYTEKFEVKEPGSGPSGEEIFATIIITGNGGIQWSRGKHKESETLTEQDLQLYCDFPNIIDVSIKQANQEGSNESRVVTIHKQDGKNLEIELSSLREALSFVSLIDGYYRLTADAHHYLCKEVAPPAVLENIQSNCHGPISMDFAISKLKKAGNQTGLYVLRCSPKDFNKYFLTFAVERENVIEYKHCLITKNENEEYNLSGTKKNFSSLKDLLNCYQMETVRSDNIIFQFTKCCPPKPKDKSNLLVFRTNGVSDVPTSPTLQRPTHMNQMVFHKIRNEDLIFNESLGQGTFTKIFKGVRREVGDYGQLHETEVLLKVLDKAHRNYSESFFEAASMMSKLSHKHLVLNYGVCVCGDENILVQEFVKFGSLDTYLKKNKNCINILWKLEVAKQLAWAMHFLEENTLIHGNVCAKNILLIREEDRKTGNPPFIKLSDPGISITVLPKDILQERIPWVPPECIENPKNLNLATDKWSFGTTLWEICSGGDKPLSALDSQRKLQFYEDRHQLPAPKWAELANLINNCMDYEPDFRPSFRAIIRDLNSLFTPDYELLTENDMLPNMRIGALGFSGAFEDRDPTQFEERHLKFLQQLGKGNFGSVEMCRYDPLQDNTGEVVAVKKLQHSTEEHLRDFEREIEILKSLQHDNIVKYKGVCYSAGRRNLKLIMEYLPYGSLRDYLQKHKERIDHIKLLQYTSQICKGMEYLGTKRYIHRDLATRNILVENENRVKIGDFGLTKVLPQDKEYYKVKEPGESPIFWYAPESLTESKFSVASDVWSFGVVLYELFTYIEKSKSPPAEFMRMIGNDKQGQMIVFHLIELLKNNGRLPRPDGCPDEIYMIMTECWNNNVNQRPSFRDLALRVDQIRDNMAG
Sequence of Non-receptor tyrosine-protein kinase TYK2 (P29597 whole entry, the tested form may be a part): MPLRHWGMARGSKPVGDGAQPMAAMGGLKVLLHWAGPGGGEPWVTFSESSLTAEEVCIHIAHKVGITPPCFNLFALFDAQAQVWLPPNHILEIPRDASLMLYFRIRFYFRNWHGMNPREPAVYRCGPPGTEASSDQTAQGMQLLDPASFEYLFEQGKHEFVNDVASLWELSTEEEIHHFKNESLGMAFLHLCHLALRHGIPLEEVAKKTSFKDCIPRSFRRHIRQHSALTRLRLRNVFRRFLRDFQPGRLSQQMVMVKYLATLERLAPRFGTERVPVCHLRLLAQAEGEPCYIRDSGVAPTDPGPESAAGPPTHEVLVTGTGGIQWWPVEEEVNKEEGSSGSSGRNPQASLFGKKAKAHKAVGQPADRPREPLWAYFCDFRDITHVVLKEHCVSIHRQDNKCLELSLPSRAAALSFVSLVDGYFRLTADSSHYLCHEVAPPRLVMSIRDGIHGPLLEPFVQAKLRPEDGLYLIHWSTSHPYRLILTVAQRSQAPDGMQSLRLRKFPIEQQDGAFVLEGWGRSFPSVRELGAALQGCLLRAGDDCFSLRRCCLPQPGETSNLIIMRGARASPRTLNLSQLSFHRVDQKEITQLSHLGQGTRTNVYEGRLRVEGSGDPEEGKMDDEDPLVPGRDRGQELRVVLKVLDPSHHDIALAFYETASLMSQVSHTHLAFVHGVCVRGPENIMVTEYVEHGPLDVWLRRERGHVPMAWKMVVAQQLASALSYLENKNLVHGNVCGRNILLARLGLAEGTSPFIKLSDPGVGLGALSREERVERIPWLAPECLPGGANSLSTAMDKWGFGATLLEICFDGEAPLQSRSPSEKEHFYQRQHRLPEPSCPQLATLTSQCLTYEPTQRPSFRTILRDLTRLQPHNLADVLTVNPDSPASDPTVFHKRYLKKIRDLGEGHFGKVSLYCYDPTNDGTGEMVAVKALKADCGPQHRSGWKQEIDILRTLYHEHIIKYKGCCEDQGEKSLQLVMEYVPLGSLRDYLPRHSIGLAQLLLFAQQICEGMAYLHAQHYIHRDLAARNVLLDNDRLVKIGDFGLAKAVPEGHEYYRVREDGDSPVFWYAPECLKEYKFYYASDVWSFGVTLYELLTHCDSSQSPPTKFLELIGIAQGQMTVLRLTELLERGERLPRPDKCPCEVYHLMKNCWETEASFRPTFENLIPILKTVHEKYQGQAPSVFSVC
Sequence of Histone deacetylase 4 (Homo sapiens) (P56524 whole entry, the tested form may be a part): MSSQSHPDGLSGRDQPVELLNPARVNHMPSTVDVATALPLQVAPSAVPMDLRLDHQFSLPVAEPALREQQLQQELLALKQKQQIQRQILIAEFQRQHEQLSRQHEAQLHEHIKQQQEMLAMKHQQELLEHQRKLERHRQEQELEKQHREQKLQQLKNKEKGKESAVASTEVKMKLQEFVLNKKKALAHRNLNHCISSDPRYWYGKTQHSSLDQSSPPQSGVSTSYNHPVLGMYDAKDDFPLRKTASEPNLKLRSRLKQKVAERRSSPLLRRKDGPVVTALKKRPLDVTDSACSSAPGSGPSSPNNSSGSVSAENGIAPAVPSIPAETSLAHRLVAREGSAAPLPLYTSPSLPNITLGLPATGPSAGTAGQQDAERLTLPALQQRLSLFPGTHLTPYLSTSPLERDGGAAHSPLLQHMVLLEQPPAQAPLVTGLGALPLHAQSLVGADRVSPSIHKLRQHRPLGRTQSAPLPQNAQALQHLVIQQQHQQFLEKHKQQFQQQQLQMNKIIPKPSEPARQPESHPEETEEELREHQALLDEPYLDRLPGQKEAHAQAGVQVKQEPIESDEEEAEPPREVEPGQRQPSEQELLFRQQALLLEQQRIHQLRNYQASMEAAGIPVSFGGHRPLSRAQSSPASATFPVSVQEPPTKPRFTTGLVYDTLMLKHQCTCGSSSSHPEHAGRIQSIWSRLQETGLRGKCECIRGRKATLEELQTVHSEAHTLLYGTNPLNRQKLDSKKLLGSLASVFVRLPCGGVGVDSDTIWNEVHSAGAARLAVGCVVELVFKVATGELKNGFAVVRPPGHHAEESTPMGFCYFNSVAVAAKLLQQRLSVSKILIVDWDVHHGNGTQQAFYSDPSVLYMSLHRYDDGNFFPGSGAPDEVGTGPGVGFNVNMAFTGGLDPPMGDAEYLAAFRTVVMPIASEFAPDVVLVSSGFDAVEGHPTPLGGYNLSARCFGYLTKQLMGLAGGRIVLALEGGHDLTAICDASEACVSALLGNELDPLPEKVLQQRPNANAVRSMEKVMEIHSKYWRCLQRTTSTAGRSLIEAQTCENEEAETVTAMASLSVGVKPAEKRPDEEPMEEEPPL

Regarding `O=C(CCCCCCOc1ccc2cc1COC/C=C/COCc1cccc(c1)-c1ccnc(n1)N2)NO`, the inhibition in [1] was 8.6%; in the experiment on HEL 92.1.7, “Dose-dependent effect”. The concentration for half-maximal inhibition (IC50) was 930 nM at Histone deacetylase 11 and 1000 to 10000 nM in experiment [3]. Besides, the Activity in experiment [2] was determined as 4.9%; with MOLM-14 [6], 81.7%; in the experiment on MOLM-14 [7], 74.1%; in the experiment with MOLM-14 [8], 29.9%. For the same molecule, the inhibition entry in experiment [4] and in experiment [5] was “Active” each time.

Broadly, the inhibition is the relative decrease from the control value, in per cent. In general, IC50 refers to the point on the concentration scale where inhibition reaches its midpoint.
